ChEMBL document CHEMBL1123263, “Alkylglycidic acids: potential new hypoglycemic agents” (J Med Chem, 1986)
Active and inactive are the calls of the source. The rule behind the calls is not given here.

tested on: Rattus norvegicus; assay: Maximum lowering of blood glucose when 100 mg/kg of the drug administered orally was reported by rat glucose tolerance test; Inactive; format: functional, organism-based; parameters: dose 100 mg/kg; details: not given

| Structure (SMILES) | Max lowering |
| --- | --- |
| CCCCCCCCCCCCCCC1(CCC(=O)OC)CO1 (configuration not stated) | inactive |
| COC(=O)C1(C)CO1 (configuration not stated) | inactive |
| CCCCCCCCCCCCCCC1(C(=O)OC)OC1(C)C (configuration not stated) | inactive |
| CCCCCCCCCCCCCCC1(C(=O)OC)OC1C (configuration not stated) | inactive |
| CCCCCCCCCCCCCCC1(CO)CO1 (configuration not stated) | inactive |
| CCCCCCCCCCCCCCC1(CC(C(=O)OC)C(=O)OC)CO1 (configuration not stated) | inactive |
| CCCCCCCCCCC1(C(=O)OCC)OC1(C)C (configuration not stated) | inactive |

species: Rattus norvegicus; assay: In vitro inhibition of palmitate oxidation; format: functional; details: not given
Procedure, shortened: (§1)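 In vitro assay in rat hemidiaphragm muscle, using [1-¹⁴C]palmitic acid as the labeled substrate. Read-out was inhibition of oxidation of the labeled palmitate.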

| Structure (SMILES) | IC50 [µM] |
| --- | --- |
| CCCCCCCCCCCCCCC1(C(=O)[O-])CO1.[Na+] (configuration not stated) | 1 |

same assay, conditions: Rattus norvegicus

| Structure (SMILES) | IC50 [µM] |
| --- | --- |
| CCCCCCCCCCCC1(C(=O)OC)CO1 (configuration not stated) | 7 |
| CCCCCCCCCCC1(C(=O)OC)CO1 (configuration not stated) | 5 |
| CCCCCCCCCCCCCC1(C(=O)OC)CO1 (configuration not stated) | 13 |
| CCCCCCCCCCCCCCC1(C(=O)OCCCC)CO1 (configuration not stated) | 47 |
| CCCCCCC1(C(=O)OC)CO1 (configuration not stated) | 102 |
| CCCCCCCCCCCCCCCCC1(C(=O)OC)CO1 (configuration not stated) | 100 |
| CCCCCCCCCCCCCCC1(C(=O)OC)CO1 (configuration not stated) [METHYL PALMOXIRATE] | 2 |
| CCCCCCCCCCCCC1(C(=O)OC)CO1 (configuration not stated) | 15 |
| CCCCCCCCCCCCCCC1(C(=O)OCC(O)CO)CO1 (configuration not stated) | 16 |

tested on: Rattus norvegicus; assay: Maximum lowering of blood glucose when 100 mg/kg of the drug administered orally was reported by rat glucose tolerance test; format: functional; details: route oral

| Structure (SMILES) | Max lowering [%] |
| --- | --- |
| CCCCCCCCCCCCCCC1(C(N)=O)CO1 (configuration not stated) | 44 |
| CCCCCCCCCCCCCCC1(C(=O)NCCO)CO1 (configuration not stated) | 33 |
| CCCCCCCCCCCC1(C(=O)OC)CO1 (configuration not stated) | 38 |
| CCCCCCCCCCCCCCCCCCCCCCC1(C(=O)OC)CO1 (configuration not stated) | 17 |
| CCCCCCCCCCCCCC1(C(=O)OC)CO1 (configuration not stated) | 37 |
| CCCCCCCCCCCCCCCCCCC1(C(=O)OC)CO1 (configuration not stated) | 25 |
| CCCCCCCCCCCCCCC1(C(=O)OCCCC)CO1 (configuration not stated) | 40 |
| CCCCCCCCCCCCCCC1(C(=O)O)CO1 (configuration not stated) [PALMOXIRATE] | 53 |
| CCCCCCC1(C(=O)OC)CO1 (configuration not stated) | 30 |
| CCCCCCCCCCCCCCCCC1(C(=O)OC)CO1 (configuration not stated) | 16 |
| CCCCCCCCCCCCC1(C(=O)OC)CO1 (configuration not stated) | 32 |
| CCCCCCCCCCCCCCC1(C(=O)N(C)C)CO1 (configuration not stated) | 19 |

tested on: Rattus norvegicus; assay: Maximum lowering of blood glucose when 25 mg/kg of the drug administered orally was reported by rat glucose tolerance test; format: functional; details: route oral

| Structure (SMILES) | Max lowering [%] |
| --- | --- |
| COC(=O)C1(CCCCCCCCCCc2ccccc2)CO1 (configuration not stated) | 36 |
| CCCCCCCCCCCCCCC1(C(=O)OCC(O)CO)CO1 (configuration not stated) | 31 |

species: Rattus norvegicus; assay: In vitro inhibition of palmitate oxidation; Inactive; format: functional; details: not given; procedure, shortened: as §1

| Structure (SMILES) | IC50 |
| --- | --- |
| CCCCCCCCCCCCCCC1(C(N)=O)CO1 (configuration not stated) | Not Active |
| CCCCCCCCCCCCCCC1(C(=O)NCCO)CO1 (configuration not stated) | Not Active |
| CCCCCCCCCCCCCCCCCCCCCCC1(C(=O)OC)CO1 (configuration not stated) | Not Active |
| CCCCCCCCCCCCCCC1(CCC(=O)OC)CO1 (configuration not stated) | Not Active |
| COC(=O)C1(C)CO1 (configuration not stated) | Not Active |
| CCCCCCCCCCCCCCC1(C(=O)OC)OC1(C)C (configuration not stated) | Not Active |
| CCCCCCCCCCCCCCC1(C(=O)OC)OC1C (configuration not stated) | Not Active |
| CCCCCCCCCCCCCCC1(CO)CO1 (configuration not stated) | Not Active |
| CCCCCCCCCCCCCCC1(CC(C(=O)OC)C(=O)OC)CO1 (configuration not stated) | Not Active |
| CCCCCCCCCCCCCCC1(C(=O)N(C)C)CO1 (configuration not stated) | Not Active |
| CCCCCCCCCCC1(C(=O)OCC)OC1(C)C (configuration not stated) | Not Active |

species: Rattus norvegicus; assay: Compound was tested in vitro for inhibition of palmitate oxidation; Inactive; format: functional; details: not given; procedure, shortened: as §1

| Structure (SMILES) | MEC |
| --- | --- |
| CCCCCCCCCCCCCCC1(C(N)=O)CO1 (configuration not stated) | inactive |
| CCCCCCCCCCCCCCC1(C(=O)NCCO)CO1 (configuration not stated) | inactive |
| CCCCCCCCCCCCCCCCCCCCCCC1(C(=O)OC)CO1 (configuration not stated) | inactive |
| CCCCCCCCCCCCCCC1(CCC(=O)OC)CO1 (configuration not stated) | inactive |
| COC(=O)C1(C)CO1 (configuration not stated) | inactive |
| CCCCCCCCCCCCCCCCCCC1(C(=O)OC)CO1 (configuration not stated) | inactive |
| CCCCCCCCCCCCCCC1(C(=O)OC)OC1(C)C (configuration not stated) | inactive |
| CCCCCCCCCCCCCCC1(C(=O)OC)OC1C (configuration not stated) | inactive |
| CCCCCCCCCCCCCCC1(CO)CO1 (configuration not stated) | inactive |
| CCCCCCCCCCCCCCC1(CC(C(=O)OC)C(=O)OC)CO1 (configuration not stated) | inactive |
| CCCCCCCCCCCCCCC1(C(=O)N(C)C)CO1 (configuration not stated) | inactive |
| CCCCCCCCCCC1(C(=O)OCC)OC1(C)C (configuration not stated) | inactive |

tested on: Rattus norvegicus; assay: Maximum lowering of blood glucose when 75 mg/kg of the drug administered orally was reported by rat glucose tolerance test; format: functional; details: route oral

| Structure (SMILES) | Max lowering [%] |
| --- | --- |
| CCCCCCCCCCCCCCC1(C(=O)OC)CO1 (configuration not stated) [METHYL PALMOXIRATE] | 45 |

tested on: Rattus norvegicus; assay: Maximum lowering of blood glucose when 50 mg/kg of the drug administered orally was reported by rat glucose tolerance test; format: functional; details: route oral

| Structure (SMILES) | Max lowering [%] |
| --- | --- |
| CCCCCCCCCCC1(C(=O)OC)CO1 (configuration not stated) | 32 |

tested on: Rattus norvegicus; assay: Minimum effective concentration by rat glucose tolerance test (po); Inactive; format: functional, organism-based; details: not given

| Structure (SMILES) | MED |
| --- | --- |
| CCCCCCCCCCCCCCC1(CCC(=O)OC)CO1 (configuration not stated) | inactive |
| COC(=O)C1(C)CO1 (configuration not stated) | inactive |
| CCCCCCCCCCCCCCC1(C(=O)OC)OC1(C)C (configuration not stated) | inactive |
| CCCCCCCCCCCCCCC1(C(=O)OC)OC1C (configuration not stated) | inactive |
| CCCCCCCCCCCCCCC1(CO)CO1 (configuration not stated) | inactive |
| CCCCCCCCCCCCCCC1(CC(C(=O)OC)C(=O)OC)CO1 (configuration not stated) | inactive |
| CCCCCCCCCCC1(C(=O)OCC)OC1(C)C (configuration not stated) | inactive |

tested on: Rattus norvegicus; assay: Minimum effective concentration by rat glucose tolerance test (po); format: functional; details: read-out: MED

| Structure (SMILES) | minimal effective dose [mg/kg] |
| --- | --- |
| CCCCCCCCCCCCCCC1(C(N)=O)CO1 (configuration not stated) | 10 |
| CCCCCCCCCCCCCCC1(C(=O)NCCO)CO1 (configuration not stated) | 100 |
| CCCCCCCCCCCC1(C(=O)OC)CO1 (configuration not stated) | 10 |
| CCCCCCCCCCC1(C(=O)OC)CO1 (configuration not stated) | 10 |
| CCCCCCCCCCCCCCC1(C(=O)[O-])CO1.[Na+] (configuration not stated) | 2.5 |
| CCCCCCCCCCCCCCCCCCCCCCC1(C(=O)OC)CO1 (configuration not stated) | 10 |
| COC(=O)C1(CCCCCCCCCCc2ccccc2)CO1 (configuration not stated) | 10 |
| CCCCCCCCCCCCCC1(C(=O)OC)CO1 (configuration not stated) | 5 |
| CCCCCCCCCCCCCCCCCCC1(C(=O)OC)CO1 (configuration not stated) | 10 |
| CCCCCCCCCCCCCCC1(C(=O)OCCCC)CO1 (configuration not stated) | 1.5 |
| CCCCCCCCCCCCCCC1(C(=O)O)CO1 (configuration not stated) [PALMOXIRATE] | 5 |
| CCCCCCC1(C(=O)OC)CO1 (configuration not stated) | 10 |
| CCCCCCCCCCCCCCCCC1(C(=O)OC)CO1 (configuration not stated) | 25 |
| CCCCCCCCCCCCCCC1(C(=O)OC)CO1 (configuration not stated) [METHYL PALMOXIRATE] | 4 |
| CCCCCCCCCCCCC1(C(=O)OC)CO1 (configuration not stated) | 5 |
| CCCCCCCCCCCCCCC1(C(=O)N(C)C)CO1 (configuration not stated) | 25 |
| CCCCCCCCCCCCCCC1(C(=O)OCC(O)CO)CO1 (configuration not stated) | 5 |

tested on: Rattus norvegicus; assay: Maximum lowering of blood glucose when 60 mg/kg of the drug administered orally was reported by rat glucose tolerance test; format: functional; details: route oral

| Structure (SMILES) | Max lowering [%] |
| --- | --- |
| CCCCCCCCCCCCCCC1(C(=O)[O-])CO1.[Na+] (configuration not stated) | 38 |

species: Rattus norvegicus; assay: Compound was tested in vitro for inhibition of palmitate oxidation; format: functional; details: not given; procedure, shortened: as §1

| Structure (SMILES) | MEC [µM] |
| --- | --- |
| CCCCCCCCCCCCCCC1(C(=O)[O-])CO1.[Na+] (configuration not stated) | 0.2 |

same assay, conditions: Rattus norvegicus; read-out: MEC

| Structure (SMILES) | minimal effective concentration [µM] |
| --- | --- |
| CCCCCCCCCCCC1(C(=O)OC)CO1 (configuration not stated) | 2.5 |
| CCCCCCCCCCC1(C(=O)OC)CO1 (configuration not stated) | 0.5 |
| CCCCCCCCCCCCCC1(C(=O)OC)CO1 (configuration not stated) | 1 |
| CCCCCCCCCCCCCCC1(C(=O)OCCCC)CO1 (configuration not stated) | 10 |
| CCCCCCCCCCCCCCC1(C(=O)O)CO1 (configuration not stated) [PALMOXIRATE] | 0.1 |
| CCCCCCC1(C(=O)OC)CO1 (configuration not stated) | 20 |
| CCCCCCCCCCCCCCCCC1(C(=O)OC)CO1 (configuration not stated) | 10 |
| CCCCCCCCCCCCCCC1(C(=O)OC)CO1 (configuration not stated) [METHYL PALMOXIRATE] | 0.1 |
| CCCCCCCCCCCCC1(C(=O)OC)CO1 (configuration not stated) | 1 |
| CCCCCCCCCCCCCCC1(C(=O)OCC(O)CO)CO1 (configuration not stated) | 10 |
